From PubChem
TCR-CD3 inh: human TCR-CD3 binding inhibition; TAMRA-labeled TCR probe fluorescence, biochemical; inhibition, % at 9.4 µM; 360,000 compounds, 0.37% hits; AID 651800;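 further: recombinant mutant TCR 2C K166C tagged with TAMRA read by polarization; 0% = receptor in buffer alone and 100% = receptor with positive control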
PAD4 inh: inhibitors of human PAD4 | Q9UM07 | recombinant PAD4, RCA probe fluorescence polarization | inhibition, % at 6.36 µM | 330,000 compounds, 0.41% hits | AID 485272;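 active means percent inhibition above a cutoff equal to the mean of all tested compounds plus 3 SD, cut at about 15% in these data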;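 further: 0% = PAD4 with RCA probe and DMSO and 100% = probe without PAD4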
GSTO1 counter: counter-screen for RBBP9 inhibitors: inhibitors of human GSTO1. inhibition, % at 5.96 µM. P78417. 300,000 compounds, 1.1% hits. recombinant GSTO1, activity-based probe fluorescence polarization;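 active means inhibition above the campaign mean inhibition plus 3 SD, cut at about 35% in these data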;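 further: 0% = GSTO1-1 with DMSO and 100% = wells lacking GSTO1-1 enzyme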
Target sequence (P78417 whole entry, looked up): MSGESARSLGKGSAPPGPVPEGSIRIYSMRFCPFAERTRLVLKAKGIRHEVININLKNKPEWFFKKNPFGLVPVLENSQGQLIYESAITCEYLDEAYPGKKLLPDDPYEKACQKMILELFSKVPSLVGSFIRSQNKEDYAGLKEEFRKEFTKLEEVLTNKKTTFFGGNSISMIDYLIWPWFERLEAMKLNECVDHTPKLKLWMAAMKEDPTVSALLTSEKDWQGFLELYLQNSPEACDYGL
TDP2 absorb: blocks human TDP2 phosphodiesterase activity; O95551; inhibition, % at 12.8 µM; recombinant TDP2, T5PNP hydrolysis, p-nitrophenol absorbance 415 nm; 370,000 compounds, 0.34% hits;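 active means inhibition above the mean of all tested compounds plus 3 SD, set per campaign, cut at about 25% in these data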;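 further: 0% = DMSO with enzyme and 100% = buffer with substrate but no TDP2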
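test system = human TDP2 enzyme | input = TDP2 enzyme at 120 nM final | medium = 50 mM Tris-HCl pH 7.5 with Mg2+, KCl, DTT, BSA | also added = T5PNP substrate, 5 mM | times = 2 h at 37 °C | technique = epi absorbance | benchmarks = high control without enzyme, low control DMSO plus TDP2 | replication = each compound tested once, singlicate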
Apaf1 inhib: inhibitors of human Apaf-1 apoptosome. O14727. reconstituted apoptosome caspase-3 activity, DEVD-Rh110 fluorescence. inhibition, % at 20 µM. 330,000 compounds, 0.71% hits; active means inhibition of at least 40% at 20 µM;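 further: plate controls were DMSO wells for no effect and DEVD-CHO caspase inhibitor wells for full effect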
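Material: cell-free apoptosome with Apaf-1, procaspase-3 and caspase-9; Buffer or medium: Hepes pH 7.5 with detergent and BSA; Reagent: cytochrome c trigger plus (Z-DEVD)2-Rh110 caspase-3 substrate; Times: compound with Apaf-1, dATP, procaspase-3 30 min, then 50 min reaction, room temperature; Technique: Rh110 fluorescence intensity.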
SIAE inh: blocks human sialic acid acetylesterase. 370,000 compounds, 0.69% hits. AID 1053197. SIAE FP-Rh probe binding, fluorescence polarization. inhibition, % at 9.66 µM. Q9HAT2;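 active means inhibition above a cutoff: mean of compounds within the control limits plus 3 SD of those, cut at about 17% in these data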;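 further: 0% = plate median of compound wells and 100% = probe without SIAE protein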
BSA probe FL: BSA probe counter-screen for TCR-CD3 inhibitors; shares compounds with TCR-CD3 inh; TAMRA-labeled BSA probe fluorescence counterscreen; inhibition, % at 9.4 µM; 1,200 compounds, 10% hits; in the data active means inhibition above about 23%;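 further: 0% = buffer low control and 100% = reference high control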
TCR-CD3 inh conf: TCR-CD3 interaction inhibition, confirmation | shares compounds with TCR-CD3 inh | TAMRA-labeled TCR probe fluorescence binding assay | inhibition, % at 9.4 µM | 1,200 compounds, 48% hits
* = called active by the depositor. An excerpt weighted towards active compounds, which were near 2.4% of everything screened. Unless noted, no stated cut-off is given here; in the data, active means inhibition above about 19%; inactive means the rest.

Results for Cc1cccc(NC(=O)NNC(=O)c2cc3ccccc3cc2O)c1C ?
TCR-CD3 inh: 24.4*; PAD4 inh: -3.5; GSTO1 counter: 6.4; TDP2 absorb: 1.0; Apaf1 inhib: 5.2; SIAE inh: 2.8; BSA probe FL: -0.9; TCR-CD3 inh conf: 20.1*

Results for NC(=S)N/N=C/c1c(O)c(Br)cc2oc3c(c12)CCCC3 ?
TCR-CD3 inh: 42.8*; PAD4 inh: -4.5; GSTO1 counter: 7.8; TDP2 absorb: -5.0; Apaf1 inhib: -11.1; SIAE inh: 8.3; BSA probe FL: -15.6; TCR-CD3 inh conf: 27.7*

Results for Cc1ccc(C2CC(=O)N3CN(c4ccc(Br)cc4)CSC3=C2C#N)o1 (stereo not given) ?
TCR-CD3 inh: -0.8; PAD4 inh: -11.2; GSTO1 counter: 16.3; TDP2 absorb: -0.4; Apaf1 inhib: 26.6; SIAE inh: 5.2

Results for Cc1cc(C)cc(-c2nnc(SCC(=O)c3c(N)n(C4CC4)c(=O)[nH]c3=O)o2)c1 ?
TCR-CD3 inh: 8.8; TDP2 absorb: -5.6; Apaf1 inhib: 14.3; SIAE inh: 3.5

Results for COc1cc(OC)c(C2CC(=O)N3CN(c4ccccc4)CSC3=C2C#N)cc1OC (stereo not given) ?
TCR-CD3 inh: 1.3; PAD4 inh: -3.0; GSTO1 counter: 3.4; TDP2 absorb: -0.2; Apaf1 inhib: 6.1; SIAE inh: 4.7

How did COc1cc(/C=N/NC(=O)COc2ccc(Cl)cc2)ccc1OS(=O)(=O)c1ccc(C)cc1 do in these assays?
TCR-CD3 inh: 56.6*; PAD4 inh: -0.1; GSTO1 counter: 23.6; TDP2 absorb: 9.1; Apaf1 inhib: 16.7; SIAE inh: 0.6; BSA probe FL: 12.8; TCR-CD3 inh conf: 35.8*

How did CC(=O)N1CC=C2C(C#N)=C(N)C(C#N)(C#N)[C@H](c3ccoc3)[C@H]2C1 do in these assays?
TCR-CD3 inh: 9.1; PAD4 inh: -0.5; GSTO1 counter: 5.2; TDP2 absorb: 6.5; Apaf1 inhib: -0.5; SIAE inh: 2.1

How did O=c1cc(Nc2cccc(Br)c2)[nH]c(=O)[nH]1 do in these assays?
TCR-CD3 inh: 4.3; PAD4 inh: 1.0; GSTO1 counter: -8.6; TDP2 absorb: 8.4; Apaf1 inhib: 7.4; SIAE inh: 3.6

How did O=C1/C(=C/c2ccco2)SC(=S)N1c1cccnc1 do in these assays?
TCR-CD3 inh: 28.3*; TDP2 absorb: 3.7; SIAE inh: -1.7; BSA probe FL: -7.7; TCR-CD3 inh conf: 22.7*

How did COc1ccc(OC)c(N2C(=NC(=O)C3CCCCC3)SC3CS(=O)(=O)CC32)c1 (stereo not given) do in these assays?
TCR-CD3 inh: 41.4*; PAD4 inh: 2.9; GSTO1 counter: 1.2; TDP2 absorb: -7.8; Apaf1 inhib: 8.2; SIAE inh: 1.6; BSA probe FL: -1.4; TCR-CD3 inh conf: 4.3

How did Oc1cc(Nc2cccnc2)cc2cccnc12 do in these assays?
TCR-CD3 inh: -4.3; PAD4 inh: -6.9; TDP2 absorb: -9.2; Apaf1 inhib: 3.0; SIAE inh: 6.9

How did CCCCCC(=O)NC(=S)NC1C2CC3CC(C2)CC1C3 (stereo not given) do in these assays?
TCR-CD3 inh: 35.1*; PAD4 inh: 1.3; GSTO1 counter: 6.7; TDP2 absorb: 13.9; Apaf1 inhib: 10.9; SIAE inh: -3.0; BSA probe FL: 2.1; TCR-CD3 inh conf: 28.6*

Results for Cc1ccc(NC(=S)NNC(=O)c2ccccc2O)c(C)c1 ?
TCR-CD3 inh: 41.3*; PAD4 inh: 0.0; GSTO1 counter: 5.4; TDP2 absorb: -10.4; Apaf1 inhib: -8.3; SIAE inh: 5.9; BSA probe FL: -9.6; TCR-CD3 inh conf: 32.0*

Results for COc1ccccc1N(CC(=O)NC1CCCC1)S(=O)(=O)c1ccc(C)cc1 ?
TCR-CD3 inh: 2.6; PAD4 inh: -1.4; GSTO1 counter: -1.4; TDP2 absorb: -6.5; Apaf1 inhib: -0.8; SIAE inh: 1.1

How did CCN(CC)c1ccc(NC(=O)COc2ccccc2C#N)cc1S(=O)(=O)Nc1ccccc1OC do in these assays?
TCR-CD3 inh: 21.5*; PAD4 inh: -1.8; GSTO1 counter: 16.4; TDP2 absorb: 4.1; Apaf1 inhib: 5.1; SIAE inh: -26.1; BSA probe FL: 1.6; TCR-CD3 inh conf: 9.2

How did COc1ccc(CCn2nc(C)c([N+](=O)[O-])c2C)cc1 do in these assays?
TCR-CD3 inh: -2.1; PAD4 inh: -2.0; GSTO1 counter: 3.6; TDP2 absorb: 16.6; Apaf1 inhib: 3.3; SIAE inh: -0.1
